The values below come from ChEMBL document CHEMBL1143592, “N-terminal sugar conjugation and C-terminal Thr-for-Thr(ol) exchange in radioiodinated Tyr3-octreotide: effect on cellular ligand trafficking in vitro and tumor accumulation in vivo” (J Med Chem, 2005).

Common to all, as to assay type: cell-based
The target of experiment [1] is T1, Somatostatin receptor type 1 (Homo sapiens, UniProt P30872). The experiment can be described thus: In vitro inhibition of [125I][Leu8,D-Trp22,Tyr25] somatostatin 28 binding to human somatostatin receptor type 1 expressed in CHO-K1 cells; (n=7). Summed up: (§1)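 Receptor autoradiography on sections of cell membrane pellets from CHO-K1 (sst1, sst5) or CCL39 (sst2–4) cells stably expressing the human subtype. Full displacement of [125I][Leu8,D-Trp22,Tyr25]somatostatin 28 by unlabeled peptide, 0.1–1000 nM, with somatostatin 28 run in parallel as control. IC50 derived by computer-assisted image analysis, quantified against cross-calibrated [125I] tissue standards.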
T1 sequence (P30872 whole entry): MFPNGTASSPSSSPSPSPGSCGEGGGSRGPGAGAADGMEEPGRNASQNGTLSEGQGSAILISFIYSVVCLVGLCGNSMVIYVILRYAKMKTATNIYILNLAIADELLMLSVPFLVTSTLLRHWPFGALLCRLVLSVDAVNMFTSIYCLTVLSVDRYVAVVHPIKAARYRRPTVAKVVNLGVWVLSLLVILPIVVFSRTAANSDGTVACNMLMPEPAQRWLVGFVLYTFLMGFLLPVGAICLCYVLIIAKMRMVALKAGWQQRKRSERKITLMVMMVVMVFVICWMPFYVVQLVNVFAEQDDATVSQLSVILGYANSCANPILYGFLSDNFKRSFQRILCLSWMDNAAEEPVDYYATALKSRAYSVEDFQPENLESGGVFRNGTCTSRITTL

Experiment [2] concerns the target T2, Somatostatin receptor type 3 (Homo sapiens, UniProt P32745). The experiment in a line: In vitro inhibition of [125I][Leu8,D-Trp22,Tyr25] somatostatin 28 binding to human somatostatin receptor type 3 expressed in CCL39 cells; (n=4). In short, it runs like this:
as §1

In experiment [3] the target is T3, Somatostatin receptor type 4 (Homo sapiens, UniProt P31391). The experiment in a line: In vitro inhibition of [125I][Leu8,D-Trp22,Tyr25] somatostatin 28 binding to human somatostatin receptor type 4 expressed in CCL39 cells; (n=6).
T3 sequence (P31391 whole entry): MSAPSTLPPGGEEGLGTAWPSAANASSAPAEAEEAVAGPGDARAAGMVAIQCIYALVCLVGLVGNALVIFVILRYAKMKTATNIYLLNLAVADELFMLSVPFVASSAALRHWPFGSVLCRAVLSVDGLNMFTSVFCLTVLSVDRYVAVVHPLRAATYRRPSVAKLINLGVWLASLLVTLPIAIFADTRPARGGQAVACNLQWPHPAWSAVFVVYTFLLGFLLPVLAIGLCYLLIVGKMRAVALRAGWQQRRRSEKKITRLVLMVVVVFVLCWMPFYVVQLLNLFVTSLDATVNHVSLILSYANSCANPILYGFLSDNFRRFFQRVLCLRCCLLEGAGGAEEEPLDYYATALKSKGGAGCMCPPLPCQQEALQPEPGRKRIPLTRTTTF
Experiment [4] concerns the target Somatostatin receptor type 5 (Homo sapiens, UniProt P35346). The experiment can be described thus: In vitro inhibition of [125I][Leu8,D-Trp22,Tyr25] somatostatin 28 binding to human somatostatin receptor type 5 expressed in CHO-K1 cells; (n=6).
Experiment [5] deals with T1, Somatostatin receptor type 1. The experiment can be described thus: In vitro inhibition of [125I][Leu8,D-Trp22,Tyr25] somatostatin 28 binding to human somatostatin receptor type 1 expressed in CHO-K1 cells; (n=5).
The target in experiment [6] is T2, Somatostatin receptor type 3. The experiment in a line: In vitro inhibition of [125I][Leu8,D-Trp22,Tyr25] somatostatin 28 binding to human somatostatin receptor type 3 expressed in CCL39 cells; (n=5).
For experiment [7], the target named is T3, Somatostatin receptor type 4. The experiment in a line: In vitro inhibition of [125I][Leu8,D-Trp22,Tyr25] somatostatin 28 binding to human somatostatin receptor type 4 expressed in CCL39 cells; (n=5).
For experiment [8], the target named is T2, Somatostatin receptor type 3. The experiment can be described thus: In vitro inhibition of [125I][Leu8,D-Trp22,Tyr25] somatostatin 28 binding to human somatostatin receptor type 3 expressed in CCL39 cells; (n=2). In short, it runs like this: as §1
The target of experiment [9] is T3, Somatostatin receptor type 4. The experiment in a line: In vitro inhibition of [125I][Leu8,D-Trp22,Tyr25] somatostatin 28 binding to human somatostatin receptor type 4 expressed in CCL39 cells; (n=2). Summed up:
as §1

Experiment [10] deals with T1, Somatostatin receptor type 1. The experiment in a line: In vitro inhibitory concentration against somatostatin receptor type 1 expressed in CHO-K1 cells using [125I][Leu8,D-Trp22,Tyr25] somatostatin 28 as radioligand; (n=2). In short, it runs like this:
as §1

T2 sequence (P32745 whole entry): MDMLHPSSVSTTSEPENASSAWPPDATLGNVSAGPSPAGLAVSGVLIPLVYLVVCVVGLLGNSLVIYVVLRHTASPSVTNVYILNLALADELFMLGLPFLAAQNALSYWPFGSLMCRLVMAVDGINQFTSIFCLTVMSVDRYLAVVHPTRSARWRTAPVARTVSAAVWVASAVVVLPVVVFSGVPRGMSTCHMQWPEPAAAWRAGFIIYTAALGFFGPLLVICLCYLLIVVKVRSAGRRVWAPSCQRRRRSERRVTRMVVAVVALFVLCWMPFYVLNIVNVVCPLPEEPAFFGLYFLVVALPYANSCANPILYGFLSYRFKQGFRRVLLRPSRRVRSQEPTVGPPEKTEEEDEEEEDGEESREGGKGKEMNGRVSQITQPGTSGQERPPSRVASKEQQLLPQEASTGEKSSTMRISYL
Sequence of Somatostatin receptor type 5 (P35346 whole entry): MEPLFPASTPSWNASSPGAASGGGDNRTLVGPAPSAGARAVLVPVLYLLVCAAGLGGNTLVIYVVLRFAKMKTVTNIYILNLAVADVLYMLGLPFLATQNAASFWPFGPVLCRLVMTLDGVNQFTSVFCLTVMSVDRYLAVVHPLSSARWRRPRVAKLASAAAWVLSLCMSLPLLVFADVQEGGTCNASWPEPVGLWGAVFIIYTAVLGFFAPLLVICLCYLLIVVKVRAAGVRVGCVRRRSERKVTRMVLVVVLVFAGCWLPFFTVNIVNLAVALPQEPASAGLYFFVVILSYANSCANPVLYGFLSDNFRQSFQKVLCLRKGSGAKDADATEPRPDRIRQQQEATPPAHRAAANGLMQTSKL

For `C[C@@H](O)[C@@H]1NC(=O)[C@H](CCCCN)NC(=O)[C@@H](Cc2c[nH]c3ccccc23)NC(=O)[C@H](Cc2ccc(O)cc2)NC(=O)[C@@H](NC(=O)[C@@H](Cc2ccccc2)NC(=O)CN2CCN(CC(=O)O)CCN(CC(=O)O)CCN(CC(=O)O)CC2)CSSC[C@@H](C(=O)N[C@H](CO)[C@@H](C)O)NC1=O` [EDOTREOTIDE], the IC50 in experiment [1] was over 10 µM; in experiment [2], 880 nM; in [3] it was over 1000 nM; in experiment [4], 393 nM.

Turning to `C[C@H](O)[C@@H](CO)NC(=O)[C@@H]1CSSC[C@H](NC(=O)[C@H](N)Cc2ccccc2)C(=O)N[C@@H](Cc2ccc(O)c(I)c2)C(=O)N[C@H](Cc2c[nH]c3ccccc23)C(=O)N[C@@H](CCCCN)C(=O)N[C@@H]([C@@H](C)O)C(=O)N1`, the results for the IC50 in experiment [5], in [6] and in [7] were over 1000 nM, 186 nM and 729 nM, respectively.

`C[C@H](O)[C@@H](CO)NC(=O)[C@@H]1CSSC[C@H](NC(=O)[C@H](N)Cc2ccccc2)C(=O)N[C@@H](Cc2ccc(O)cc2)C(=O)N[C@H](Cc2c[nH]c3ccccc23)C(=O)N[C@@H](CCCCN)C(=O)N[C@@H]([C@@H](C)O)C(=O)N1`: the IC50 was 330 nM in [8], 346 nM in experiment [9] and over 1000 nM in experiment [10].

As a reminder, the IC50 is the concentration needed to halve the response being measured. Low values mean greater potency, high ones weaker potency.
